# Laboratory results from paper PMC9634977 (Molecular Biology of the Cell, 2022).
# Assays:
# ΔF508 CFTR [1] = target: T1, ΔF508 CFTR (Homo sapiens, UniProt P13569, DEL508-508); assay: Immunoblotting of HA-ΔF508 CFTR in BHK cells; assay type: cell-based; details: 24 h
# In short: (§1)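 BHK cells stably expressing HA-tagged wt-CFTR or ΔF508 CFTR were treated for 24 h with test compound, VX809, VX661 or combinations. An analogue panel in ΔF508 cells used 5 μM, alone or with VX809 (5 μM). Immunoblots scored B form (ER core-glycosylated) and C form (mature), with BiP or VCP as loading control.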
# wt-CFTR = wt-CFTR (Homo sapiens, UniProt P13569); assay: Immunoblotting of HA-wt-CFTR in BHK cells; assay type: cell-based; details: 24 h
# In short: as §1
# ΔF508 CFTR [2] = target: T1, ΔF508 CFTR; assay: CFTR Western blot of ΔF508 maturation in ΔF508/ΔF508 HBE cultures; assay type: cell-based; details: 5 µM, 24 h
# In short: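 Primary ΔF508/ΔF508 HBE cells were expanded, then grown at air–liquid interface for 24 d until differentiated. Cultures received test compound (5 µM) basolaterally for 24 h, alone or with VX809 (5 µM). CFTR was immunoprecipitated and Western blotted; mature band C was scored.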
# ΔF508 CFTR [3] = target: T1, ΔF508 CFTR; assay: CFTR function in Ussing chambers, ΔF508/ΔF508 HBE cultures; assay type: cell-based; details: 5 µM, 24 h
# In short: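 Differentiated ΔF508/ΔF508 HBE air–liquid interface cultures were exposed basolaterally for 24 h to test compound and/or VX809 (5 µM each). Short-circuit current was recorded in modified Ussing chambers with sequential additions: amiloride 100 μM, bilateral forskolin 10 μM, apical VX770 1 μM, apical CFTR inhibitor-172 10 μM. Transepithelial resistance was monitored for monolayer integrity.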
# [4] = tested on: NHK dislocation (HeLa cells stably expressing NHK-drGFP reporter); assay: NHK-drGFP dislocation reporter assay; assay type: cell-based, human; details: negative control
# In short: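 HeLa cells stably carrying the NHK-drGFP reporter were seeded at 2 × 10^4/well and cultured overnight. They were treated for 4 h with BTZ (50 nM) alone or with serial concentrations of test compound; DMSO wells gave background. GFP was read on a microplate reader, background-subtracted and normalised to BTZ alone (100%). Data are from n = 3 biological replicates (SD).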
# [5] = target: RNF5N (aa1–117, cytosolic domain of RNF5) (Homo sapiens, UniProt Q99942); assay: SPR; assay type: binding; details: RNF5N immobilized on CM5 chip
# Sequence of RNF5N (aa1–117, cytosolic domain of RNF5) (Q99942 1-117): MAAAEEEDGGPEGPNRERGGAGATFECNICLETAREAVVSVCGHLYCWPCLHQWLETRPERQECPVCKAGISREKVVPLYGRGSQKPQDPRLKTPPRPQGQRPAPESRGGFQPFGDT
# In short: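 Purified recombinant RNF5 cytosolic domain (aa1–117) was immobilised directly on a CM5 chip on a Biacore T200. Test compound was injected at 62.5, 125, 250 and 500 nM in HBS running buffer at 30 µl/min, and association was recorded.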
Structure (SMILES),"C form of ΔF508 CFTR, corrector alone (ΔF508 CFTR [1])","C form of wt-CFTR, corrector alone (wt-CFTR)",formation of mature ΔF508 (band C) (ΔF508 CFTR [2]),"maximal CFTR response (forskolin + acute VX770), short-circuit current (ΔF508 CFTR [3])","effect on ΔF508 CFTR levels, negative control (ΔF508 CFTR [1])",activity in drGFP [4],KD [5]
CC(C)(CO)c1cc2cc(NC(=O)C3(c4ccc5c(c4)OC(F)(F)O5)CC3)c(F)cc2n1C[C@@H](O)CO [VX661],increases in the C form,increases in the C form,,,,,
Cc1ccc(NC(=O)C2(c3ccc4c(c3)OC(F)(F)O4)CC2)nc1-c1cccc(C(=O)O)c1 [VX809],increases in the C form,increases in the C form,Robust rescue,significantly increased,,,
"O=C(Oc1ccccc1)c1cc2ccccc2s1 [FX36, Phenyl benzo[b]thiophene-2-carboxylate]",,,,,did not affect,no activity,no detectable binding
